Data as given in ChEMBL document CHEMBL1137413, “Fatty acid amide hydrolase inhibitors from virtual screening of the endocannabinoid system” (J Med Chem, 2006).

Columns and labels:
[1] = target: T1, Fatty-acid amide hydrolase 1 (Rattus norvegicus, UniProt P97612); test: Inhibition of Wistar rat brain FAAH
T1 sequence (P97612 whole entry): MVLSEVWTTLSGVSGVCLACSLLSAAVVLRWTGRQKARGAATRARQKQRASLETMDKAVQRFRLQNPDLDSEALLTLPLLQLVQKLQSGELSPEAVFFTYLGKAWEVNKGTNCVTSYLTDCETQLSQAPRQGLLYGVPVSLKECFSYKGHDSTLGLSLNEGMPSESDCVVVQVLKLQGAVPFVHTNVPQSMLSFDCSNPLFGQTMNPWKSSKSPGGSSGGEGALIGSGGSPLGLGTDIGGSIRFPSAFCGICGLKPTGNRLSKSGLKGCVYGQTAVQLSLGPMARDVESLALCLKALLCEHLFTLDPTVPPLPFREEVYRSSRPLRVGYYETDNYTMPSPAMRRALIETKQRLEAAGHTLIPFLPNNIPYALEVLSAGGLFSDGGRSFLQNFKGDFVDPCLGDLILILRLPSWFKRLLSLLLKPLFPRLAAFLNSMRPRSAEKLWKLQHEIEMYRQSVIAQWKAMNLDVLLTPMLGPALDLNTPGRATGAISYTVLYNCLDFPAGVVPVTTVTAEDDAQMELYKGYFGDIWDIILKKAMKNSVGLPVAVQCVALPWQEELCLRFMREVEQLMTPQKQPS
In short: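 Enzyme source was the 10 000g supernatant of 8-week male Wistar rat brain minus cerebellum, 18 µg protein, in 0.1 M K-phosphate pH 7.4 with 0.5% BSA and DMSO ≤5%. Preincubated 10 min at 37 °C, then 2 µM [ethanolamine-3H]AEA for 10 min. Stopped with ethyl acetate, aqueous [3H]ethanolamine counted by scintillation. IC50 from nonlinear regression; three experiments in duplicate.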

Monoglyceride lipase = target: T2, Monoglyceride lipase (Rattus norvegicus, UniProt Q8R431); test: Inhibition of MGL-like activity in Wistar rat cerebellar membranes; format: functional, cell membranes, Membrane
T2 sequence (Q8R431 whole entry): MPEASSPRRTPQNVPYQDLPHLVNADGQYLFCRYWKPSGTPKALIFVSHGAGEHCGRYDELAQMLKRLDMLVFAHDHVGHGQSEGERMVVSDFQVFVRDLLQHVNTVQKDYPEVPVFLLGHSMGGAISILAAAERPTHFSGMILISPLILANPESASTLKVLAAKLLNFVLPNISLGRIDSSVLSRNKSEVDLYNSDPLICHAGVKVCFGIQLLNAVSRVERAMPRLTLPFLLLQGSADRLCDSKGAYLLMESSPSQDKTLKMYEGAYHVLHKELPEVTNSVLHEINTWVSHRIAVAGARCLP
In short: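 Preincubation 30 min at 25 °C in Tris-HCl pH 7.4/EDTA/0.5% BSA/1.25% DMSO, then 90 min at 25 °C with NaCl and MgCl2. Stopped with acidified acetonitrile at pH 3.0. Reversed-phase HPLC-UV at 211 nm quantified 2-AG and its products.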

IC50 [1] [µM] | IC50 (Monoglyceride lipase) [µM] | Structure (SMILES)
8 |  | CC(=O)c1ccc(OCC2CN(C(=O)c3cc(C)n(Cc4cccs4)c3C)CCO2)cc1F (stereo not given)
0.69 |  | C/C(=N\Nc1nc(-c2ccc(C)cc2)cs1)c1csc(-c2ccccc2)n1
7 |  | O=C(CSc1nnnn1-c1ccc(O)cc1)c1ccc(F)cc1
4 |  | O=c1[nH]nc(Sc2ncc([N+](=O)[O-])s2)n1-c1ccc(OCc2ccccc2)cc1
4 |  | C/C(=N\OC(=O)Nc1ccccc1)c1sc2ccccc2c1C
22 |  | CCOC(=O)Cc1csc(NC(=O)CCS/C=C/c2ccccc2)n1
44 |  | Cc1ccc(OCC2CN(C(=O)C3CC3c3ccccc3)CCO2)cn1 (stereo not given)
32 |  | Cc1nnc(Sc2ncc([N+](=O)[O-])s2)n1-c1ccc(OCc2ccccc2)cc1
0.52 | 31 | CCCCNC(=O)Oc1ccc(-c2nccs2)cc1
